Source: PubChem BioAssay
Autophagy HCS = alters autophagy in cells | MEF GFP-LC3 puncta imaging; test concentration mostly 10 µM | calls only at 10 µM (by protocol) | 0.98% of 190,000 active;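 active = percentage of spot-positive cells more than 3 SD above its plate mean, without a fluorescence outlier flag or 80% toxicity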;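 also: spot-positive cell cutoff set from DMSO-treated cells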
bCat nuc transl = modulators of beta-catenin nuclear translocation; HeLa beta-catenin nuclear translocation, immunofluorescence imaging; nuclear translocation activity, % at 5 µM; 0.3% of 190,000 active;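 active = nuclear translocation activity above 50% at 5 µM, with a well cell count of 50 or more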;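 also: per-cell ratio of nuclear to cytoplasmic median beta-catenin stain intensity; plate controls were DMSO negative control for no effect and GSK-3 inhibitor IX positive control for full effect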
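Test system: human HeLa cells, native beta-catenin. Compound dosing: 5 µM primary single dose, 0.1% DMSO, 0.02–20 µM confirmation series. Incubation: compound exposure 24 h at 37°C. Detection: beta-catenin immunostaining with DAPI counterstain, 20x imaging, 6 fields/well. Read-out basis: Nuclear/cytoplasmic beta-catenin signal ratio, % activation.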
Ins promoter up = MIN6 insulin promoter up-regulation; MIN6 insulin promoter-GFP reporter, high-content imaging; active compounds read high; z-score at 5 µM; 0.3% of 190,000 active; AID 1625;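 active = z-score above 3 at 5 µM with at least 500 cells counted in the well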
Dynein transport = dynein cargo transport inhibition; 3617.4 mouse cells, GR-EGFP nuclear translocation imaging; test concentration mostly 20 µM; stimulated with dexamethasone, 1 µM; active compounds read low; z-score, hits read low; 0.47% of 220,000 active;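 active = plate z-score of nuclear minus cytoplasmic receptor signal below a set negative limit, without overly bright fluorescence or cell loss, cut at about -3.5 in these data, passing the limit was not always enough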;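 also: z-score of nuclear minus cytoplasmic ring GR-EGFP intensity difference per well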
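Buffer or medium: tet-free, stripped-serum medium; reagent: dexamethasone at 1.0 µM final, 30 min; incubation: 48 h induction, 1 h compound, 30 min dex at 37 °C; measured by: formaldehyde fixation, Hoechst nuclear stain, 10x automated fluorescence imaging; read-out: nuclear-to-cytoplasmic GR-EGFP distribution per well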
MT stabilize HCS = microtubule stabilization, imaging screen. HeLa tubulin immunostaining HCS, 24 h; share of cells brighter than vehicle mean+2SD. % tubulin-high responders, % at 10 µM. 0.83% of 200,000 active. AID 2205;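 active = plate Z-score above 3 for both tubulin-high and condensed-nucleus cell shares, with cell loss under 80%, at 10 µM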;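 also: anti alpha tubulin signal scored within the nucleus-defined area of each cell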
The depositor's hits bear a star; i = inactive; . = not tested or not shown; + = active, no number. Shown are actives, neighbours in structure and some others; about 2.3% of the full set was active somewhere.

SMILES	Autophagy HCS	bCat nuc transl	Ins promoter up	Dynein transport	MT stabilize HCS
Cc1ccc(S(=O)(=O)N(C)C)cc1NC(=O)c1cc(C(C)(C)C)nn1Cc1ccccc1	.	1	-0.2	0.54	.
COc1cccc(Sc2ccccc2/C=N/NC(N)=O)c1	i	45	-0.88	0.57	15*
CCOc1ccc(OCCn2nnc3ccccc3c2=O)cc1	i	-1	-0.35	-0.52	1
FC(F)(F)c1cc(-c2ccco2)nc(-n2cnc3ccccc32)n1	i	4	-0.43	1.2	2
COc1ccc(C(=O)NC(C(=O)NCCc2ccc3c(c2)OCCO3)C(C)C)cc1 (centres undefined)	i	0	-0.15	-0.67	1
CC(CCc1ccccc1)NC(=O)CSc1ccccc1 (centres undefined)	+	-1	0.02	1.4	4
CS(=O)(=O)c1nc(-c2cccs2)cc(C(F)(F)F)n1	+	-2	0.54	0.55	1
COc1ccc(-c2[nH]c(-c3ccc(C)cc3)nc2SCC(=O)Nc2nccs2)cc1	i	0	-0.31	-0.08	4
CC(C)OC(=O)Nc1ccc2c(c1)N(C(=O)N1CCN(C)CC1)c1ccccc1CC2	.	0	0.2	2.3	.
COc1cc(NC(=O)COc2ccc(Cl)cc2)ccc1-c1cc2ccccc2oc1=O	i	-1	0.06	-0.6	24*
COc1ccc(CNc2cc(NCCCO)c([N+](=O)[O-])c3nonc23)cc1	i	-1	.	-0.58	2
CCNc1nc(NCC)nc(Oc2ccc(C(=O)OC)cc2)n1	.	0	-0.68	0.029	.
N#C[C@H]1[C@H](c2ccccc2)[C@](C#N)(C(=O)c2ccccc2)[C@@H]2C=Cc3ccccc3N21	i	78*	0.7	-1.8	25*
CC1=NN(c2ccccc2)C(=O)/C1=C\c1sccc1C	.	-2	0.66	0.33	.
COc1cccc2c(=O)n(CC(=O)Nc3cccc(F)c3)ccc12	i	.	3.4*	-0.42	9
Cc1ccc(C)c(OCC(=O)N/N=C/c2c(C)nn(-c3ccccc3)c2Cl)c1	i	-2	0.14	-1.6	21*
Cc1nc(NC(=O)c2ccc(Cl)cc2)sc1Cc1ccc2c(c1)OCO2	i	.	0.23	1.1	13*
COC(=O)/C(C#N)=C/c1c(Oc2cccc(C)c2C)nc2ccccn2c1=O	.	0	0.16	0.36	.
OC1CCN(c2c3c(nc4cc(-c5cccc(F)c5)nn24)CCCC3)CC1	i	7	-0.52	1.4	3
CCOc1ccc(N(CC(=O)NCC2CCCO2)C(=O)CCC(=O)Nc2nccs2)cc1 (centres undefined)	i	-2	-0.45	-0.3	3
COc1ccccc1NC(=O)c1nc[nH]c1C(=O)Nc1ccccc1OC	i	6	0.05	-1.7	31*
Nc1ccccc1NC1CCCCC1	i	0	0.15	-0.68	4
CN(C)C(=O)CSc1cccc2cccnc12	+	.	-0.12	-0.34	3
c1ccc2c(CCNc3ncnc4nc[nH]c34)c[nH]c2c1	i	13	.	-0.56	17*
O=c1[nH]cc(N(CCO)CCO)c(=O)[nH]1	.	0	0.11	-0.84	.
SMILES	Autophagy HCS	bCat nuc transl	Ins promoter up	Dynein transport	MT stabilize HCS
CCOC(=O)Cn1c(=O)c(-c2cc(Br)ccc2N)nc2ccccc21	.	2	6.8*	-0.87	.
COc1ccc(NC(=O)c2c(Cl)n(C)c3ccccc23)cc1	i	3	0.67	0.2	49*
CCOc1cc(-c2nc(C)c(C(C)=O)n2O)ccc1OCC(=O)Nc1ccccc1	i	0	-0.94	-0.78	4
CCc1ccc(C(=O)/C=C/c2ccc([N+](=O)[O-])o2)cc1	+	.	0.16	-1.5	0
CCOc1ccc(NC(=O)CC2C(=O)N(CC)C(=S)N2NC(=O)c2ccncc2)cc1 (centres undefined)	.	2	0.17	-0.25	.
CCOC(=O)COc1cccc2c(=O)n(CC(=O)NCc3ccc(F)cc3)ccc12	.	74*	-0.8	-0.93	.
